Assay results from ChEMBL document CHEMBL3244011, “(Aryloxy)[p-(aryloxy)phenyl]- and (aryloxy)[p-(arylthio)phenyl]acetic acids and esters as hypolipidemic agents” (1979).

What was measured:
Assay type in all cases: functional
Set-up in all cases: scale not given: the % may be the effect or the level left
Rattus norvegicus [1] = assay: Hypolipidemic activity in COBBS-CD rat assessed as reduction in serum sterol level at 0.1% administered with chow diet after 5 days relative to control
Procedure, shortened: (§1)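 Male COBBS-CD rats, four per treated group and eight per control group. The compound was mixed into ground rat chow at 0.1, 0.03 or 0.01% w/w (about 100, 30 and 10 mg/kg). Control chow received only the mixing solvent (methanol-chloroform 1:3 v/v). Food and water were ad libitum for 5 days, then rats were decapitated and blood collected. Serum sterols were measured by an automated method and expressed relative to controls; ± values are SD.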

Rattus norvegicus [2] = assay: Hypolipidemic activity in COBBS-CD rat assessed as reduction in serum sterol level at 0.03% administered with chow diet after 5 days relative to control; procedure, shortened: as §1
Rattus norvegicus [3] = assay: Hypolipidemic activity in COBBS-CD rat assessed as reduction in serum sterol level at 0.01% administered with chow diet after 5 days relative to control; procedure, shortened: as §1
Rattus norvegicus [4] = assay: Hypolipidemic activity in COBBS-CD rat assessed as reduction in serum triglyceride level at 0.1% administered with chow diet after 5 days relative to control
Procedure, shortened: (§2)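 The compound was given in ground chow at 0.1, 0.03 or 0.01% w/w (about 100, 30 and 10 mg/kg) to male COBBS-CD rats (n=4; solvent-chow controls n=8) for 5 days ad libitum. Rats were killed by decapitation and blood collected. Serum triglycerides were assayed by an automated method and compared with controls; ± values are SD.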

Rattus norvegicus [5] = assay: Hypolipidemic activity in COBBS-CD rat assessed as reduction in serum triglyceride level at 0.03% administered with chow diet after 5 days relative to control; procedure, shortened: as §2
Rattus norvegicus [6] = assay: Hypolipidemic activity in COBBS-CD rat assessed as reduction in serum triglyceride level at 0.01% administered with chow diet after 5 days relative to control; procedure, shortened: as §2

SMILES | Activity (Rattus norvegicus [1]) | Activity (Rattus norvegicus [2]) | Activity (Rattus norvegicus [3]) | Activity (Rattus norvegicus [4]) | Activity (Rattus norvegicus [5]) | Activity (Rattus norvegicus [6])
COC(=O)C(Oc1ccccc1)c1ccc(Oc2ccccc2)cc1 (configuration not stated) | 21% | 19% | 10% | 58% | 49% | 46%
O=C(OCC(O)CO)C(Oc1ccc(Cl)cc1)c1ccc(Oc2ccc(Cl)cc2)cc1 (configuration not stated) | 39% | 27% | 13% | 63% | 53% | 24%
COC(=O)C(Oc1cccc2c1CCC2)c1ccc(Oc2ccc(Cl)cc2)cc1 (configuration not stated) | 19% | 10% | 7% | 17% | -8% | -39%
COC(=O)C(Oc1ccc(C(C)(C)C)cc1)c1ccc(Oc2cccc(C(F)(F)F)c2)cc1 (configuration not stated) | 26% | 35% | 12% | 77% | 70% | 52%
COC(=O)C(Oc1cccc(C(F)(F)F)c1)c1ccc(Oc2ccc(C(C)(C)C)cc2)cc1 (configuration not stated) | 13% | -4% | -5% | 19% | -18% | -12%
COC(=O)C(Oc1cccc(C(F)(F)F)c1)c1ccc(Oc2ccc(C#N)cc2)cc1 (configuration not stated) | 32% | 24% | 12% | 50% | 34% | -37%
COC(=O)C(Oc1ccc(Cl)cc1)c1ccc([S+]([O-])c2ccc(Cl)cc2)cc1 (configuration not stated) | 31% | 11% | 15% | 55% | 35% | 12%
COC(=O)C(Oc1ccc(C(C)(C)C)cc1)c1ccc(Sc2ccc(Cl)cc2)cc1 (configuration not stated) | 12% | 27% | 10% | 59% | 56% | 45%
COC(=O)C(Oc1ccc(Cl)cc1)(C(=O)OC)c1ccc(Oc2ccc(Cl)cc2)cc1 | 32% | 25% | 9% | 63% | 48% | -2%
COC(=O)C(Oc1ccc(Cl)cc1)c1ccc(Oc2ccccc2)cc1 (configuration not stated) | 13% | 3% | 19% | 58% | 56% | 62%
COC(=O)C(Oc1ccc(Cl)cc1)c1ccc(Sc2ccccc2)cc1 (configuration not stated) | 6% | 6% | 6% | 30% | 47% | 41%
COC(=O)C(Oc1ccc(C2CCCCC2)cc1)c1ccc(Oc2ccc(C(C)(C)C)cc2)cc1 (configuration not stated) | 33% | 16% | -5% | 52% | 49% | 29%
COC(=O)C(Oc1ccc(Cl)cc1)c1ccc(Oc2ccc(Cl)cc2)cc1 (configuration not stated) | 33% | 23% | 16% | 56% | 48% | 39%
COC(=O)C(Oc1cccc(Cl)c1)c1ccc(Oc2ccc(Cl)cc2)cc1 (configuration not stated) | 19% | 11% | -3% | 50% | 22% | 13%
O=C(O)C(Oc1ccc(Cl)cc1)c1ccc(Oc2ccc(Cl)cc2)cc1 (configuration not stated) | 31% | 23% | 12% | 60% | 50% | 34%
COC(=O)C(Oc1ccc(Cl)c2cccnc12)c1ccc(Oc2ccc(Cl)cc2)cc1 (configuration not stated) | 5% | 4% | 4% | 5% | 4% | -3%
COC(=O)C(Oc1cccc(-c2ccccc2)c1)c1ccc(Oc2ccc(Cl)cc2)cc1 (configuration not stated) | 28% | 21% | 8% | 66% | 45% | 38%
COC(=O)C(Oc1ccc(C(C)(C)C)cc1)c1ccc(Oc2ccc(NC(C)=O)cc2)cc1 (configuration not stated) | 16% | 18% | 5% | 55% | 50% | 44%
COC(=O)C(Oc1cc(Cl)cc(Cl)c1)c1ccc(Oc2ccc(Cl)cc2)cc1 (configuration not stated) | 26% | 10% | -11% | 47% | 6% | -44%

SMILES | Activity (Rattus norvegicus [1]) | Activity (Rattus norvegicus [2]) | Activity (Rattus norvegicus [3]) | Activity (Rattus norvegicus [4]) | Activity (Rattus norvegicus [5]) | Activity (Rattus norvegicus [6])
O=C(O)C(Oc1ccc(Oc2ccccc2)cc1)c1ccc(Oc2ccc(Cl)cc2)cc1 (configuration not stated) | 33% | 21% | 13% | 54% | 38% | 53%
COC(=O)C(Oc1ccc2c(c1)CCCC2)c1ccc(Oc2ccc(Cl)cc2)cc1 (configuration not stated) | 42% | 26% | 24% | 47% | 35% | 8%
COC(=O)C(Oc1ccc(C)c(C)c1)c1ccc(Oc2ccc(Cl)cc2)cc1 (configuration not stated) | 46% | 28% | 18% | 63% | 45% | 23%
COC(=O)C(Oc1ccc(Cl)c(Cl)c1)c1ccc(Oc2ccc(Cl)cc2)cc1 (configuration not stated) | 24% | 26% | 5% | 67% | 60% | 14%
COC(=O)C(Oc1ccc(F)cc1)c1ccc(Oc2ccc(S(C)(=O)=O)cc2)cc1 (configuration not stated) | 10% | -1% | -3% | 3% | -8% | 16%
COC(=O)C(Oc1ccc(C(C)(C)C)cc1)c1ccc(Oc2ccc(Cl)c3ccccc23)cc1 (configuration not stated) | 23% | 24% | 16% | 56% | 39% | 29%
COC(=O)C(Oc1ccc(C(F)(F)F)cc1)c1ccc(Oc2ccc(Cl)cc2)cc1 (configuration not stated) | 20% | 28% | 24% | 53% | 51% | 60%
COC(=O)C(Oc1ccc(C(C)(C)C)cc1)c1ccc(Oc2ccc(Cl)cc2)cc1 (configuration not stated) | 20% | 20% | 27% | 57% | 53% | 41%
COC(=O)C(Oc1ccc(Cl)cc1)c1ccc(Oc2ccc(C(C)(C)C)cc2)cc1 (configuration not stated) | 7% | 11% | 17% | 46% | 30% | 25%
O=C(O)C(Oc1ccccc1)c1ccc(Oc2ccccc2)cc1 (configuration not stated) | 22% | 15% | 21% | 51% | 37% | 3%
COC(=O)C(Oc1ccc(Cl)cc1)c1ccc(Sc2ccc(Cl)cc2)cc1 (configuration not stated) | 25% | 25% | 17% | 64% | 62% | 66%
COC(=O)C(Oc1ccc2ccc(=O)oc2c1)c1ccc(Oc2ccc(Cl)cc2)cc1 (configuration not stated) | -4% | 7% | -5% | -16% | -23% | 4%
COC(=O)C(Oc1ccc(F)cc1)c1ccc(Oc2cccc(C(F)(F)F)c2)cc1 (configuration not stated) | 32% | 6% | 4% | 48% | 27% | 45%
COC(=O)C(Oc1ccc(C(C)(C)C)cc1)c1ccc(Oc2ccc([N+](=O)[O-])cc2)cc1 (configuration not stated) | 10% | -4% | -3% | 51% | 40% | 34%
COC(=O)C(Oc1cc(C(C)(C)C)cc(C(C)(C)C)c1)c1ccc(Oc2ccc(Cl)cc2)cc1 (configuration not stated) | -6% | -12% | -30% | 7% | -7% | 23%
COC(=O)C(Oc1ccc(C2(C)CCCCC2)cc1)c1ccc(Oc2ccc(Cl)cc2)cc1 (configuration not stated) | 18% | 13% | 26% | 65% | 70% | 64%
O=C(O)C(Oc1ccc(F)cc1)c1ccc(Oc2ccc(Cl)cc2)cc1 (configuration not stated) | 29% | 28% | 41% | 58% | 48% | 20%
COC(=O)C(Oc1cccc2c1CCCC2)c1ccc(Oc2ccc(Cl)cc2)cc1 (configuration not stated) | 23% | 14% | 1% | 41% | -1% | -34%
